A selection: hits, their analogues and other compounds. The true share with any hit is near 3.1%.
RAM inhibit: blocks the yeast RAM network; S. cerevisiae dse1pr::URA3 reporter, 5-FOA growth OD615, 2 d; analog-sensitive cbk1-as2 kinase mutant strain; inhibition, % at 50 µM; 190,000 tested, 1.8% active; AID 868;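 active means inhibition above a set limit, 3 SD over mean compound inhibition, cut at about 8.4% in these data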;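 further: 0% = DMSO-only wells with no growth and 100% = 10 µM 1-NA-PP1 full growth; inhibition rescues growth on 5-FOA so higher OD means more RAM inhibition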
BB579 growth dn: reduces growth of yeast BB579 in restrictive medium; S. cerevisiae BB579 growth, OD615, 48 h; AID 804; 140,000 tested, 0.51% active; inhibition, % at 10 µM;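 active means inhibition above a set limit, 3 SD over the mean compound inhibition, cut at about 44% in these data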
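Test system: DeaD yeast strain BB579 / Buffer or medium: restrictive glucose-based CSMM-D medium / Doses: single 10 µM dose / Schedule: 4 h cell preincubation, 48 h compound exposure, 30 °C humidified / Technique: culture absorbance at 615 nm / Controls: amphotericin B positive control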
Insulin prom up: MIN6 insulin promoter up-regulation; MIN6 insulin promoter-GFP reporter, high-content imaging; hits give high values; 190,000 tested, 0.3% active; z-score at 5 µM;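 active means z-score above 3 at 5 µM with at least 500 cells counted in the well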
Insulin prom inh: TRM-6 insulin promoter activity inhibition | TRM-6 cells, insulin promoter-eGFP reporter, imaging; reporter expression induced with tamoxifen | inhibition, % at 2 µM | 130,000 tested, 0.9% active | AID 1273;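 active means inhibition above the mean plus 3 SD, with well images judged a real hit on visual review, cut at about 60% in these data, passing the limit was not always enough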
Yeast lifespan up: yeast lifespan extension; S. cerevisiae growth with nicotinamide, OD615; deaD strain in restrictive glucose medium; inhibition of the nicotinamide effect, % at 10 µM; 130,000 tested, 0.68% active; AID 775;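 active means inhibition above a set limit, placed 3 SD over the median of all compounds, cut at about 26% in these data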;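 further: 0% = nicotinamide-treated wells and 100% = cells grown without nicotinamide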
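Test system: DeaD-strain S. cerevisiae / Buffer or medium: restrictive glucose medium / Also added: nicotinamide 1.5 mM / Doses: one concentration, 10 µM, DMSO 0.25% / Schedule: 48 h at 30 °C / Signal: OD615 measurement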
Starred values were filed as active, the others as inactive; . = no result shown.

SMILES	RAM inhibit	BB579 growth dn	Insulin prom up	Insulin prom inh	Yeast lifespan up
Cn1nccc1CNC(=O)c1c(Cl)cnn1C	1	-8	.	73*	2
CN(C)S(=O)(=O)c1ccc(Cl)c(NC(=O)CSc2nc3ccccc3c(=O)n2CCCN2CCOCC2)c1	0	14	-0.19	9	-2
CCc1sc(N(C(=O)Cc2ccccc2)c2cccc(F)c2)nc1-c1ccc(C)cc1	8.9*	-29	.	12	-9
Cc1csc(SCC(=O)NC(C)c2ccccc2)n1 (configuration not stated)	2	.	0.02	.	.
COc1ccc(-c2noc(CCC(=O)N3CCN(c4cc(C)ccc4C)CC3)n2)cc1	4	-25	-1	-18	-17
Cc1ccc(-n2c(C)cc(C(=O)COC(=O)c3ccc[nH]c3=O)c2C)cc1	0	93*	0.37	7	-6
S=C(NCCc1ccccc1)Nc1cccc2cnccc12	1	.	-1.2	73*	.
O=C(OCc1ccc(F)cc1)c1ccc2c(c1)-c1ccccc1C2=O	11*	-61	-0.07	-21	-15
CCOc1ccccc1-c1nnc(SCC(=O)Nc2ccccc2)o1	10*	-38	-0.82	-6	-18
CSCCC(NS(=O)(=O)c1ccc(Cl)cc1)C(=O)OCc1cccc(Cl)c1 (configuration not stated)	8.5*	-32	-0.39	-18	19
CC(C)Cn1c(=S)[nH]c2cc(Cl)ccc21	1	.	1.2	.	.
CCCCOc1ccc(NC(=S)Nc2cc(C)nc(SCCCC)n2)cc1	9.6*	-29	-0.19	.	20
c1ccc(OCc2nc3c4c(ncn3n2)-c2ccccc2CC42CCCC2)cc1	8.4*	-21	-0.12	-43	3
CC1=C(C(N)=O)C(c2cccs2)NC(=O)N1 (configuration not stated)	.	.	0.04	.	.
CN(C)c1ccc(/C=N/NC(=O)CCc2nc3ccccc3[nH]2)cc1	.	.	0.14	.	.
COc1ccc(CCNC(=O)C2CCN(S(=O)(=O)c3c(C)noc3C)CC2)cc1OC	-1	-18	-0.71	66*	-19
CCn1cc(C(=O)N2CCN(c3ccccc3F)CC2)c(=O)c2ccc(C)nc21	2	.	0.39	.	.
N#C/C(=N/O)c1nc(-c2ccc(F)cc2)cs1	-1	54*	-0.03	-67	-3
COC(=O)c1sccc1NC(=O)CSc1cc(Cl)ccc1Cl	9.5*	-34	.	-2	-14
CCOC(=O)CSc1nc(C)c2cccc(C)c2n1	.	.	-0.13	.	.
CCN(CC)S(=O)(=O)c1ccc2nc(SC)sc2c1	0	-15	-0.14	79*	5
C=CCn1c(SCC(=O)NC(=O)c2cccc([N+](=O)[O-])c2)nnc1-c1ccccc1	4	-15	0.58	-8	2
COc1ccc(/C=N/NC(=O)C2COc3ccccc3O2)cc1OC (configuration not stated)	1	.	.	23	.
Cc1cnc(NC(=O)CN2CCN(c3ccccn3)CC2)s1	1	2	3.1*	-10	-12
Cc1ccc(C(=O)NNC(=S)NC(=O)c2ccc(Cl)cc2)cc1	1	-32	.	0	95*
SMILES	RAM inhibit	BB579 growth dn	Insulin prom up	Insulin prom inh	Yeast lifespan up
COc1ccc(CCNC(=O)c2ccc(N(C)S(=O)(=O)c3ccccc3)cc2)cc1	.	.	-0.35	.	.
CSCCC(NS(=O)(=O)c1ccc(Br)cc1)C(=O)OCC(=O)NC1CC1 (configuration not stated)	0	.	-0.27	83*	.
COc1ccc(-c2[nH]ncc2/C=N\NS(=O)(=O)c2ccc(Cl)cc2)cc1	0	-12	-0.16	6	-4
Cc1cc2c(cc(C(=O)O)n2C)s1	-1	56*	0.1	.	-7
O=C(Oc1csc(=S)n1C(=O)c1ccccc1)c1ccccc1	0	49*	-0.76	43	1
Clc1ccc(N=c2ssnc2Cl)cc1	-2	77*	.	62	.
COc1ccc(CNC(=O)COC(=O)Cc2ccc(Cl)cc2Cl)cc1	11*	-28	0.18	.	-3
Cc1[nH]nc(SCC(=O)N2CCOCC2)c1[N+](=O)[O-]	0	.	-0.47	-21	.
Cc1ccc(S(=O)(=O)Oc2ccc(C3C4=C(CCCC4=O)N(CCC(=O)O)C4=C3C(=O)CCC4)cc2Cl)cc1	8.9*	-35	-0.32	-47	0
O=C(Oc1ccccc1)c1ccc2c(c1)C(=O)N(Cc1ccncc1)C2=O	.	.	-0.08	.	.
Cc1cc(NS(=O)(=O)c2ccc(NS(=O)(=O)c3ccc(CC(C)C)cc3)cc2)nc(C)n1	0	.	0.73	.	.
Cc1ccc(CNC(=O)c2nnc(Cc3ccc(Cl)cc3)o2)cc1	.	.	0.17	.	.
CCOC(=O)c1cnc2c(C)cccc2c1NCc1ccco1	0	-51	0.06	68*	-11
N#CC1=C(N)N2C(=C(C#N)C1c1cccc(Br)c1)Nc1ccccc12 (configuration not stated)	8.9*	-44	-0.38	.	1
COc1ccc(/C=C2/SC(=O)N(CCNC(=O)C3CCCN3C(=O)c3cccs3)C2=O)cc1 (configuration not stated)	8	-9	-4.6	-30	-2
COc1ccc(/C=C/C(=O)c2ccc3c4c(cccc24)CC3)cc1	8.8*	-6	-0.56	.	-2
Cc1cccn2c(=O)c(C=NCCO)c(Nc3ccc(Cl)cc3)nc12	8.9*	.	0.03	.	.
Cc1nc([N+](=O)[O-])c(Br)n1CC(=O)c1ccc(Cl)cc1	2	-67	0	69*	-3
C/C(N)=C(/C#N)C(=O)CSc1nc2ccccc2c(=O)n1-c1ccc(C)cc1	2	-41	-0.23	-20	-2
Cc1ccc2nc(N3CCN(c4ccccc4F)CC3)c(C=O)c(=O)n2c1	1	.	0.39	.	.
Cc1ccnn2cc3c(=O)n(C)c(=O)n(C)c3c12	0	64*	-0.24	7	-31
O=S(=O)(/N=C/c1c(O)ccc2ccccc12)c1cccs1	-1	-20	-0.25	31	30*
CC(=O)NC(CSC(CC(=O)c1ccco1)c1ccc(C)cc1)C(=O)O (configuration not stated)	-1	.	-2.3	.	.
O=[N+]([O-])c1ccc(N/N=C/c2sc(N3CCOCC3)nc2-c2ccccc2)c(S(=O)(=O)Nc2ccccc2Cl)c1	8.4*	.	.	.	.
Oc1ccccc1N=Nc1nc(-c2ccccc2)c(-c2ccccc2)[nH]1	8.6*	10	-5.9	-1	-12
O=C(c1cc(COc2c(F)cccc2F)on1)N1CCC(c2ccccc2F)C1 (configuration not stated)	6	.	-0.16	.	.
O=C(NCCSc1ccccc1)c1ccc(Br)cc1	6	-53	0.04	3	-3
O=C(NC1CCCC1)c1cc2nc(-c3ccccc3)cc(-c3ccccc3)n2n1	.	.	-0.66	.	.
COc1ccc2c(COC(=O)CCS(=O)(=O)c3ccccc3)cc(=O)oc2c1	3	.	-0.32	-18	.
